Data set [1] concerns the target T1, hNPFF1R (Homo sapiens, UniProt Q9GZQ6). Put plainly: IP accumulation assay, wt hNPFF1R in COS-7 cells with chimeric G-protein. In kind it is cell-based. Particulars: for functional behaviour at NPFF1R: IP accumulation assays; for functional behaviour at NPFF1R / IP accumulation at NPFF1R: wt NPFF1R; for x-fold: wt hNPFF1R, EC50(compound)/EC50(endogenous ligand NPVF at wt); for IP accumulation at NPFF1R: at 10 μM.

The target of the next data set is human NPFF2 receptor (Homo sapiens, UniProt Q9Y5X5). Put plainly: IP accumulation assay, wt hNPFF2R in COS-7 cells with chimeric G-protein. In kind it is cell-based. The following applies: for functional behaviour at NPFF2R: IP accumulation assays, wt NPFF2R; for x-fold: wt hNPFF2R, EC50(compound)/EC50(NPFF at wt).
The next data set has as its system COS-7 cells. Put plainly: Resazurin-based cell viability assay. Details: species or system African Green Monkey. Particulars: 2 h incubation, at high compound concentrations. The procedure, abridged:
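COS-7 cells seeded 30,000/well, grown to subconfluency, exposed 2 h to varying concentrations in DMEM (4.5 g/L glucose, L-glutamine, 10% heat-inactivated FCS). Controls were 70% EtOH for 10 min and FCS medium. Cells were washed twice in serum-free medium, then given 10% resazurin in serum-free medium for 2 h at 37°C. Resorufin fluorescence was read at ex 550/em 595 nm. Two independent experiments, triplicates; IC50 derived.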

Another data set has as its target Y^7.35A_hNPFF2R (Homo sapiens, UniProt Q9Y5X5, Y417A). Put plainly: IP accumulation assay, Y^7.35A mutant of hNPFF2R. In kind it is cell-based. The following applies: Y^7.35A hNPFF2R; ratio to EC50 of NPFF at wt.
For data set [2], the target named is T1, hNPFF1R. The data set is described as follows: Antagonism: NPVF concentration-response curves. Type of data set: cell-based. The following applies: against NPVF.
Data set [3] addresses T1, hNPFF1R. The following applies: CHO-hNPFF1R cells, up to 10 μM; cited from earlier work.
The next data set concerns hNPFF2R. Particulars: cited from earlier work.
A further data set has as its target Y^5.38A hNPFF2 receptor (Homo sapiens, UniProt Q9Y5X5, Y321A). The data set is described as follows: IP accumulation assay, Y^5.38A mutant of hNPFF2R. In kind it is cell-based. Particulars: Y^5.38A hNPFF2R; ratio to EC50 of NPFF at wt.
For another data set, the target named is D^6.59A_hNPFF2R (Homo sapiens, UniProt Q9Y5X5, D400A). Put plainly: IP accumulation assay, D^6.59A mutant of hNPFF2R. In kind it is cell-based. Particulars: D^6.59A hNPFF2R; ratio to EC50 of NPFF at wt.
The target in a further data set is Y^7.33A_hNPFF2R (Homo sapiens, UniProt Q9Y5X5, Y415A). Put plainly: IP accumulation assay, Y^7.33A mutant of hNPFF2R. In kind it is cell-based. The following applies: Y^7.33A hNPFF2R; ratio to EC50 of NPFF at wt.
The conditions of data set [4]: rats, spinal nerve ligation; cited from earlier work.

As a reminder, the EC50 is the midpoint of the concentration-response curve.

Sequence of Y^7.35A_hNPFF2R (Q9Y5X5 whole entry Y417A): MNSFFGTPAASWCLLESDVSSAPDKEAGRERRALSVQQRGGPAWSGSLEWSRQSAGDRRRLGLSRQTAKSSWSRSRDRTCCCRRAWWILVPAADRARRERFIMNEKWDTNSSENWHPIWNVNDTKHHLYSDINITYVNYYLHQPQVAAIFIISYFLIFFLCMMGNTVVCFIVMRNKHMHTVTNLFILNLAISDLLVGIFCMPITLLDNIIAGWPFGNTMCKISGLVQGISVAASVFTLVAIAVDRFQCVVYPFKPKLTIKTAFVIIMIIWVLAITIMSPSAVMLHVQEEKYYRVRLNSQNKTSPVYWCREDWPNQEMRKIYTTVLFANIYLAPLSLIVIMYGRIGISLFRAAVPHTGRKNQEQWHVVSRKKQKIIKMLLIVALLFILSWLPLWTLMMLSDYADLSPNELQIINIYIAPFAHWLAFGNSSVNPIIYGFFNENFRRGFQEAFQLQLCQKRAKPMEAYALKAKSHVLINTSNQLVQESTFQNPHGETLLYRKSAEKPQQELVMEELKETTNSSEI
T1 sequence (Q9GZQ6 whole entry): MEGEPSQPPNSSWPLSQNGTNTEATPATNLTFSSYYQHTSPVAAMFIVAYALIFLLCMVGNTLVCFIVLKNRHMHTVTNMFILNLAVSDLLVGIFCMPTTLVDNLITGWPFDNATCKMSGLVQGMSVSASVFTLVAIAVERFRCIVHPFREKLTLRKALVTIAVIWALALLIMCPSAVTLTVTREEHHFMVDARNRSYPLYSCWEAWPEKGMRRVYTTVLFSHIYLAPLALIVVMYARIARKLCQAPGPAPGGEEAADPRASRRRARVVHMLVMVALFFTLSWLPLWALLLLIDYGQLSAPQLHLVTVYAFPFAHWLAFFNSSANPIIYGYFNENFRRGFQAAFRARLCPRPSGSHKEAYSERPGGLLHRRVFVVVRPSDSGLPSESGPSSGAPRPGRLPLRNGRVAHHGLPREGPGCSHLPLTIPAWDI
Sequence of human NPFF2 receptor (Q9Y5X5 whole entry): as the sequence (Q9Y5X5 whole entry Y417A) above, with A417Y counted along it
Sequence of Y^5.38A hNPFF2 receptor (Q9Y5X5 whole entry Y321A): as the sequence (Q9Y5X5 whole entry Y417A) above, with Y321A, A417Y counted along it
Sequence of Y^7.33A_hNPFF2R (Q9Y5X5 whole entry Y415A): as the sequence (Q9Y5X5 whole entry Y417A) above, with Y415A, A417Y counted along it
Sequence of D^6.59A_hNPFF2R (Q9Y5X5 whole entry D400A): as the sequence (Q9Y5X5 whole entry Y417A) above, with D400A, A417Y counted along it

On to `N=C(N)N/N=C/c1ccc(Cl)c(C(F)(F)F)c1` [AC-099], for which the “functional behaviour at NPFF1R” value on hNPFF1R [1] is recorded as “partial agonists”. Further, the “functional behaviour at NPFF2R” value at human NPFF2 receptor is “full agonists”.
For the molecule `N=C(N)N/N=C/c1ccc(Br)c(Br)c1` [AC-093], at hNPFF1R [1], the “functional behaviour at NPFF1R” value is “partial agonists” and the x-fold is 310 fold. For the same molecule, on human NPFF2 receptor, the “functional behaviour at NPFF2R” value is “full agonists” and the x-fold was 1291 fold. For the same molecule, the “cytotoxicity (relative cell viability)” value in the data set with COS-7 cells was “cytotoxic effect”.
`NC(N)=NCCC[C@@H](NC(=O)C(c1ccccc1)c1ccccc1)C(=O)NCc1ccc(O)cc1` [BIBP3226, (R)-N(2)-(diphenylacetyl)-N-[(4-hydroxyphenyl)-methyl]-argininamide, reference compound]: on hNPFF1R [1], the “functional behaviour at NPFF1R” value was “competitive antagonist” and the “IP accumulation at NPFF1R” value was “no IP accumulation”. In addition, on human NPFF2 receptor, the “functional behaviour at NPFF2R” value was “partial agonist” and the x-fold came out at 137 fold. The x-fold on Y^7.35A_hNPFF2R is 66 fold. In addition, the Schild plot slope at hNPFF1R [2] is given as 0.89 ± 0.05.
As to `N=C(N)NCCC[C@H](NC(=O)C12CC3CC(CC(C3)C1)C2)C(=O)N[C@@H](Cc1ccccc1)C(N)=O` [RF9, 1-Adamantanecarbonyl-RF-NH2, reference compound], at hNPFF1R [1], the “functional behaviour at NPFF1R” value is “agonistic activity”. Moreover, the x-fold on hNPFF1R [1] is on record as 41 fold; at human NPFF2 receptor it was 222 fold; at Y^7.35A_hNPFF2R, 277 fold. Also, at human NPFF2 receptor, the “functional behaviour at NPFF2R” value is listed as “agonistic activity”. The “activity in cAMP accumulation assay” value on hNPFF1R [3] is “inactive”. Further, the “effect on stimulation of [^35S]GTPγS binding” value in the data set with hNPFF2R (hNPFF2R membranes, up to 100 μM) is “no effect”. For the same molecule, the “right-shift of concentration-effect curves of NPFF” value in the data set with hNPFF2R (in the presence of high concentrations of RF9) is listed as ~ 160 fold.
Turning to `N=C(N)N/N=C/c1ccc(-c2ccc(Br)cc2C(F)(F)F)o1` [AC-216], on hNPFF1R [1], the “functional behaviour at NPFF1R” value is reported as “full agonist” and the x-fold is on record as 3308 fold. Also, on human NPFF2 receptor, a half-maximal response (EC50) required 1160 ± 638 nM, the “functional behaviour at NPFF2R” value is recorded as “full agonists” and the x-fold was determined as 977 fold. The x-fold on Y^7.35A_hNPFF2R stood at 738 fold. Further, the “cytotoxicity (relative cell viability)” value with COS-7 cells is “cytotoxic effect”.
Turning to `N=C(N)N/N=C/C12CC3CC(CC(C3)C1)C2` [AC-970], the “functional behaviour at NPFF1R” value on hNPFF1R [1] is “competitive antagonism”. The “IP accumulation at NPFF1R” value at hNPFF1R [1] is given as “no IP accumulation”. In addition, the “functional behaviour at NPFF2R” value at human NPFF2 receptor is given as “full agonists”. The x-fold on human NPFF2 receptor is 175 fold; on Y^5.38A hNPFF2 receptor it was 1440 fold; on D^6.59A_hNPFF2R, 5211 fold; on Y^7.33A_hNPFF2R, 4901 fold; on Y^7.35A_hNPFF2R, 177 fold. At hNPFF1R [2], the Schild plot slope is recorded as 1.04 ± 0.19. Further, the “cytotoxicity (relative cell viability)” value with COS-7 cells is recorded as “cytotoxic effect”. Further, the “antinociceptive effect on mechanical allodynia” value in [4] is “reversing established mechanical allodynia”.

These data come from article PMC3404467 (Journal of Medicinal Chemistry, 2012).
